Assay results from paper PMC3932990 (Journal of medicinal chemistry, 2013).

How the values were obtained:
RPA70N [1] = target: T1, RPA70N (Homo sapiens, UniProt P27694); experiment: NMR-based titration, binding to RPA70N; details: linked compound vs fragments
RPA70N [2] = target: T1, RPA70N; experiment: ATRIP-based FPA competition assay; type: binding; details: from FPA-derived Kd
Method in brief: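 Competitive fluorescence polarization anisotropy. Buffer: 50 mM HEPES, 75 mM NaCl, 5 mM DTT, pH 7.5, 5% DMSO. Test compound run as 10-point 3-fold series, 500–0.025 µM final. 4-parameter logistic IC50 converted to Kd.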

Structure (SMILES)	increase in affinity with respect to the starting fragments (RPA70N [1]) [fold]	ligand efficiency (LE) (RPA70N [2])
Cc1cccc(-n2nc(C(=O)O)cc2-c2ccc(OCc3ccc(-c4ccc(C(=O)O)o4)cc3)cc2)c1 [compound 7, 5-(4-((4-(5-Carboxyfuran-2-yl)benzyl)oxy)phenyl)-1-(m-tolyl)-1H-pyrazole-3-carboxylic acid]	> 20	–
O=C(O)c1cc(-c2ccc(CNC(=S)c3ccc(-c4ccc(C(=O)O)o4)cc3Cl)cc2)n(-c2ccc(Cl)c(Cl)c2)n1 [compound 8, 5-(4-((4-(5-Carboxyfuran-2-yl)-2-chlorophenylthioamido)methyl)phenyl)-1-(3,4-dichlorophenyl)-1H-pyrazole-3-carboxylic acid]	–	0.23
O=C(O)c1cc(-c2ccc(CNC(=O)c3ccc(-c4ccc(C(=O)O)o4)cc3Cl)cc2)n(-c2ccc(Cl)c(Cl)c2)n1 [compound 22, 5-(4-((4-(5-Carboxyfuran-2-yl)-2-chlorobenzamido)methyl)phenyl)-1-(3,4-dichlorophenyl)-1H-pyrazole-3-carboxylic acid]	–	0.18
